# Measurements taken from publication PMC6900553 (Acta Pharmaceutica Sinica. B, 2019).
# What was measured:
# [1] = Metabolic stability in mouse liver microsomes; format: in vitro ADME; details: pH 7.4
# Summary of the method: (§1)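 Liver microsomes were incubated in PBS pH 7.4 at 37 °C with test compound at 1 μmol/L final (1.5 μmol/L in the microsome pre-mix, 0.75 mg/mL microsomes). The reaction was started with NADPH (6 mmol/L stock). Samples at 0, 5, 15, 30 and 45 min were quenched with acetonitrile containing internal standard, vortexed, centrifuged and analysed by LC–MS/MS. Results were expressed as % parent remaining, giving t1/2.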
# [2] = Metabolic stability in monkey liver microsomes; format: in vitro ADME; details: pH 7.4
# Summary of the method: as §1
# [3] = Metabolic stability in dog liver microsomes; format: in vitro ADME; details: pH 7.4
# Summary of the method: as §1
# [4] = Metabolic stability in rat liver microsomes; format: in vitro ADME; details: pH 7.4
# Summary of the method: as §1
# [5] = Pharmacokinetic study in rats; format: in vivo; details: Sprague-Dawley, rat, plasma; for AUC: mean ± SD, n = 3
# [6] = test system: A431 human tumor xenografts; experiment: A431 human tumor xenograft study in nude mice; format: in vivo; details: A431 xenograft tumor tissue protein, Western blot
# Summary of the method: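 Athymic BALB/c nude mice, 4–6 weeks old, were implanted s.c. at one site with 1.5 × 10^7 A431 cells under anaesthesia. At 100–200 mm3, mice were randomised into four groups. Saline vehicle (0.1 mL/10 g) or test compound at 10 or 40 mg/kg was given i.g. daily for 27 days. Caliper tumour size and body weight were recorded every 2 days. Excised tumours were weighed, RIPA-extracted and Western blotted; mean ± SD, n = 3.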
# [7] = Caco-2 cell permeability assay; details: human
half-life at 1 μmol/L [1],half-life at 1 μmol/L [2],half-life at 1 μmol/L [3],half-life at 1 μmol/L [4],"MRT inf ([5]; iv, 10 mg/kg)","AUC ([5]; iv, 10 mg/kg, AUCINF_plasma, i.v. 10 mg/kg)","AUC ([5]; iv, 10 mg/kg, AUClast_plasma, i.v. 10 mg/kg)","bioavailability ([5]; oral, 40 mg/kg)","Cmax ([5]; po, 40 mg/kg)","Tmax ([5]; po, 40 mg/kg)","half-life ([5]; po, 40 mg/kg)","AUC ([5]; po, 40 mg/kg, AUCINF_plasma, p.o. 40 mg/kg)","AUC ([5]; po, 40 mg/kg, AUClast_plasma, p.o. 40 mg/kg)","Papp A→B at 90 min, 10 μmol/L [7]","Papp B→A at 90 min, 10 μmol/L [7]","efflux ratio at 90 min, 10 μmol/L [7]",Structure (SMILES),p-EGFR and p-AKT in tumor extracts [6]
8.38 min,4.66 min,34.5 min,21.2 min,272 ± 11.4 min,7800 ± 1460 ng·h/mL,7720 ± 1430 ng·h/mL,66.5 ± 22.8%,1480 ± 395 ng/mL,260 ± 173 min,231 ± 21 min,20800 ng·h/mL,20500 ng·h/mL,8.37 ± 0.01 ×10⁻⁶ cm/s,15.52 ± 0.02 ×10⁻⁶ cm/s,–,COc1cc2ncnc(Nc3ccc(F)c(Cl)c3)c2cc1OCCCN1CCOCC1 [Gefitinib],clearly inhibited
–,–,–,–,–,–,–,–,–,–,–,–,–,0.09 ± 0.03 ×10⁻⁶ cm/s,22.18 ± 0.02 ×10⁻⁶ cm/s,240,CC[C@H]1OC(=O)[C@H](C)[C@@H](O[C@H]2C[C@@](C)(OC)[C@@H](O)[C@H](C)O2)[C@H](C)[C@@H](O[C@@H]2O[C@H](C)C[C@H](N(C)C)[C@H]2O)[C@](C)(O)C[C@@H](C)C(=O)[C@H](C)[C@@H](O)[C@]1(C)O [Erythromycin],–
–,–,–,–,–,–,–,–,–,–,–,–,–,40.04 ± 0.05 ×10⁻⁶ cm/s,30.92 ± 0.03 ×10⁻⁶ cm/s,0.77,COCCc1ccc(OCC(O)CNC(C)C)cc1 (stereo not shown) [Metoprolol],–
